Test results reported in ChEMBL document CHEMBL2311339, “Identification of GZD824 as an orally bioavailable inhibitor that targets phosphorylated and nonphosphorylated breakpoint cluster region-Abelson (Bcr-Abl) kinase and overcomes clinically acquired mutation-induced resistance against imatinib” (J Med Chem, 2013).
pIC50, pKd: −log10 of the molar value. Active and inactive are the calls of the source. The rule behind the calls is not given here.

Columns and labels:
[1] = Volume of distribution at steady state in rat at 5 mg/kg, iv; assay type: ADME, organism-based; design: dose 5 mg/kg, route intravenous; conditions: in vivo, read-out: Vdss
In short: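 Test compound given to rats as its bismesylate salt in a single dose, 5 mg/kg iv or 25 mg/kg by mouth. Plasma drug levels were monitored after dosing, and PK parameters including Vss were reported per route.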

[2] = target: Cytochrome P450 2D6 (Homo sapiens, UniProt P10635); assay: Inhibition of human recombinant CYP2D6 at 30 uM after 30 mins; assay type: ADME; conditions: recombinant enzyme, 0.5 h
[3] = target: Cytochrome P450 1A2 (Homo sapiens, UniProt P05177); assay: Inhibition of human recombinant CYP1A2 at 30 uM after 30 mins; assay type: ADME; conditions: recombinant enzyme, 0.5 h
[4] = target: T1, Tyrosine-protein kinase ABL1 (Homo sapiens, UniProt P00519, E255K); assay: Binding affinity to phosphorylated ABL1 E255K mutant (unknown origin) after 1 hr
[5] = Cytotoxicity against human KU812 cells expressing BCR-ABL assessed as growth inhibition after 72 hrs by CCK-8 assay; assay type: functional, cell-based; conditions: KU812, 72 h
In short: (§1)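 Log-phase human leukemia cells were seeded at about 3000 cells/well and treated 24 h later for 72 h. CCK-8 was then incubated with the cells for 3 h and read as OD450 − OD650. Viability was normalized to vehicle wells and cell-free blanks, and IC50 taken as the mean of three experiments.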

[6] = target: Tyrosine-protein kinase ABL1 (Homo sapiens, UniProt P00519, T315I); assay type: cell-based
[7] = Cytotoxicity against mouse BA/F3 cells expressing BCR-ABL F317V mutant assessed as growth inhibition after 72 hrs by CCK-8 assay; conditions: BaF3, 72 h
[8] = target: T1, Tyrosine-protein kinase ABL1; assay: Inhibition of human recombinant ABL1 E255K mutant expressed in insect cells after 30 mins by FRET assay; assay type: cell-based
[9] = Intrinsic clearance in rat liver microsomes at 1 uM; assay type: ADME, Microsome; conditions: read-out: CLH
[10] = Cytotoxicity against mouse BA/F3 cells expressing BCR-ABL E255V mutant assessed as growth inhibition after 72 hrs by CCK-8 assay; conditions: BaF3, 72 h
[11] = tested on: K562; assay: Antitumor activity against human K562 cells xenografted in mouse assessed as decrease in tumor recurrence at 5 to 10 mg/kg, po qd for 20 days; assay type: functional, organism-based
[12] = target: Tyrosine-protein kinase ABL1 (Homo sapiens, UniProt P00519); assay: Binding affinity to phosphorylated wild type ABL1 (unknown origin) after 1 hr
[13] = Cytotoxicity against mouse BA/F3 cells expressing BCR-ABL E359V mutant assessed as growth inhibition after 72 hrs by CCK-8 assay; conditions: BaF3, 72 h
[14] = tested on: BaF3; assay: Antitumor activity against mouse BA/F3 cells expressing wild type BCR-ABL allografted in SCID mouse assessed as induction of tumor regression at 5 mg/kg/day, po qd for 14 days; assay type: functional, organism-based
In short: (§2)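 Ba/F3 cells stably expressing Bcr-Abl (wild type or mutant) were grown in RPMI 1640 with 10% FBS and no IL-3, then suspended in saline (2.5 × 10^7 cells/mL) and given as 0.2 mL s.c. in the right flank. Groups were randomised at 100−200 mm3. Once-daily oral gavage for 14 days in DMSO/Cremophor/ethanol/saline vehicle; reference imatinib 50 or 100 mg/kg/day. Volume L × W²/2 every 2 days; n = 10; t test versus vehicle.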

[15] = tested on: HL-60; assay: Cytotoxicity against human HL60 cells […] assessed as growth inhibition after 72 hrs by CCK-8 assay; assay type: functional, cell-based; conditions: HL-60, 72 h; in short: as §1
[16] = Cytotoxicity against mouse BA/F3 cells expressing BCR-ABL E355G mutant assessed as growth inhibition after 72 hrs by CCK-8 assay; conditions: BaF3, 72 h
[17] = tested on: Caco-2; assay: Efflux ratio of permeability from […] in human Caco2 cells; assay type: ADME, cell-based
[18] = target: Cytochrome P450 3A4 (Homo sapiens, UniProt P08684); assay: Inhibition of human recombinant CYP3A4 at 30 uM after 30 mins; assay type: ADME; conditions: recombinant enzyme, 0.5 h
[19] = tested on: BaF3; assay: Antitumor activity against mouse BA/F3 cells expressing BCR-ABL T315I mutant allografted in SCID mouse assessed as inhibition of tumor growth at 5 to 10 mg/kg/day, po qd for 14 days; assay type: functional, organism-based; in short: as §2
[20] = Cytotoxicity against mouse BA/F3 cells expressing BCR-ABL E255K mutant assessed as growth inhibition after 72 hrs by CCK-8 assay; conditions: BaF3, 72 h
[21] = tested on: BaF3; assay: Antitumor activity against mouse BA/F3 cells expressing BCR-ABL G250E mutant allografted in po dosed SCID mouse assessed as reduction of hepatosplenomegaly administered qd for 14 days; assay type: functional, organism-based
[22] = tested on: K562; assay: Cytotoxicity against human K562 cells expressing BCR-ABL assessed as growth inhibition after 72 hrs by CCK-8 assay; assay type: functional, cell-based; conditions: K562, 72 h; in short: as §1
[23] = tested on: BaF3; assay: Antitumor activity against mouse BA/F3 cells expressing BCR-ABL T315I mutant allografted in SCID mouse assessed as complete suppression of cell proliferation at 20 mg/kg/day, po qd for 10 days; assay type: functional, organism-based
In short: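 Ba/F3 Bcr-Abl T315I cells stably carrying firefly luciferase, in saline, were injected i.v. into SCID nude mice (2 × 10^6 cells/0.1 mL). Imaging began 5−7 days later: i.p. D-luciferin, halothane anaesthesia, images after 5 min. Mice were randomised by signal and dosed by oral gavage once daily for 10 days (5, 10, 20 mg/kg/day; imatinib 100 mg/kg; vehicle). Luminescence was quantified; survival by Kaplan−Meier with log-rank test.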

[24] = target: Tyrosine-protein kinase ABL1 (Homo sapiens, UniProt P00519, F317I); assay: Binding affinity to non phosphorylated ABL1 F317I mutant (unknown origin) after 1 hr
[25] = target: Voltage-gated inwardly rectifying potassium channel KCNH2 (Homo sapiens, UniProt Q12809); assay: Inhibition of human ERG expressed in CHO cells at up to 30 uM after 2.5 hrs by Rb+ efflux assay; assay type: cell-based
[26] = target: Proto-oncogene tyrosine-protein kinase receptor Ret (Homo sapiens) (UniProt P07949); assay: Binding affinity to RET (unknown origin) at 10 nM after 2 hrs by FRET assay
[27] = target: Fibroblast growth factor receptor (Homo sapiens) (UniProt P22607+P11362+P22455+P21802); assay: Binding affinity to FGFR (unknown origin) at 10 nM after 2 hrs by FRET assay; assay type: protein assay
[28] = tested on: BaF3; assay: Antitumor activity against mouse BA/F3 cells expressing BCR-ABL T315I mutant allografted in SCID mouse assessed as suppression of cell proliferation at 1 to 20 mg/kg/day, po qd for 10 days; assay type: functional, organism-based
[29] = Cytotoxicity against mouse BA/F3 cells expressing wild type BCR-ABL assessed as growth inhibition after 72 hrs by CCK-8 assay; conditions: BaF3, 72 h
[30] = target: Platelet-derived growth factor receptor alpha (Homo sapiens) (UniProt P16234); assay: Binding affinity to PDGFRalpha (unknown origin) at 10 nM after 2 hrs by FRET assay
[31] = Cytotoxicity against mouse BA/F3 cells expressing BCR-ABL Y253F mutant assessed as growth inhibition after 72 hrs by CCK-8 assay; conditions: BaF3, 72 h
[32] = tested on: KU812; assay: Antitumor activity against human KU812 cells xenografted in mouse assessed as induction of tumor regression at 1 mg/kg, po qd for 14 days; assay type: functional, organism-based; design: dose 1 mg/kg

Sequence of Fibroblast growth factor receptor (Homo sapiens) (P11362 whole entry, looked up): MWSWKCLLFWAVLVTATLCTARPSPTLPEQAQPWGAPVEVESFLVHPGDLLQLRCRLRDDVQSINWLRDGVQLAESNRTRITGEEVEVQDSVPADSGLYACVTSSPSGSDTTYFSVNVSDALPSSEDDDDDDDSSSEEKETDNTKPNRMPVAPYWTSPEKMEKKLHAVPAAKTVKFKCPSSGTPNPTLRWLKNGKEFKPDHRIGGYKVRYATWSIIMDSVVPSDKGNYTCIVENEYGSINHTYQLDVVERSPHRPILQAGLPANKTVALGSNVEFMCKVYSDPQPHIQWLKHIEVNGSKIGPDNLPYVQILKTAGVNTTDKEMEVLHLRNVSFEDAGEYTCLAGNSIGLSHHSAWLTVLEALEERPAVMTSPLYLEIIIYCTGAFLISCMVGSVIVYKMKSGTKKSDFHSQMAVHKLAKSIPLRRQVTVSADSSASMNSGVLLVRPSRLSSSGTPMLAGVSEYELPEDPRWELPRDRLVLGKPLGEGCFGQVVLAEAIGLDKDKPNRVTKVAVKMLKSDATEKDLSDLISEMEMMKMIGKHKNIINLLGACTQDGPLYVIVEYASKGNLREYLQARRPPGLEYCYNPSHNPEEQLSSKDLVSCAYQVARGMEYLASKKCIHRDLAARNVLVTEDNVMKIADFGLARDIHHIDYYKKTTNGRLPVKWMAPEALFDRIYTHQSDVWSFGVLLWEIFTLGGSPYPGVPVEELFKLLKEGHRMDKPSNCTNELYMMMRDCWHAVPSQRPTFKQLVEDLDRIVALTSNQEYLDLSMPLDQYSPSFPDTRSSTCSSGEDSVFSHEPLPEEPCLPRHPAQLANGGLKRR
Sequence of Fibroblast growth factor receptor (Homo sapiens) (P21802 whole entry, looked up): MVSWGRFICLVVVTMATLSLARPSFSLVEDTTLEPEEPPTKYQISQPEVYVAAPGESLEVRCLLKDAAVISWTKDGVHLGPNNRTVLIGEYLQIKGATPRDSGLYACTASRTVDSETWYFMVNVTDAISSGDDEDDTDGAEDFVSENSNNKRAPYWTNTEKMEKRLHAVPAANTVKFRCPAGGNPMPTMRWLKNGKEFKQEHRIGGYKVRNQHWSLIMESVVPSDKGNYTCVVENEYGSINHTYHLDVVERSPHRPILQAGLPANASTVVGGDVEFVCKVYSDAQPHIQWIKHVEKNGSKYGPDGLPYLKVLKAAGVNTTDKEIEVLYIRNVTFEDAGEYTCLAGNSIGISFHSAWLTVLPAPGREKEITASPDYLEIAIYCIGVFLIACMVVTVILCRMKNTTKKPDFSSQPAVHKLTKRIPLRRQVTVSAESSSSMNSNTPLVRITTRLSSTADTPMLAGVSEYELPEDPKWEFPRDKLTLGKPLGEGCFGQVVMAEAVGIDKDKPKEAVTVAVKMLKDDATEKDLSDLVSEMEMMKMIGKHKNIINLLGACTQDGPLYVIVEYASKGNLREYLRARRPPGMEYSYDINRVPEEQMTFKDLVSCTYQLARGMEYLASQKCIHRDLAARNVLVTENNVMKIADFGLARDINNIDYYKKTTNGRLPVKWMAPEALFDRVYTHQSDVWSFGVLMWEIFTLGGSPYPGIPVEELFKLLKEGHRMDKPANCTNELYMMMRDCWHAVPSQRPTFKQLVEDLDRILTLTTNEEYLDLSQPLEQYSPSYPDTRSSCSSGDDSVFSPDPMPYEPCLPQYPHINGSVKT
Sequence of Fibroblast growth factor receptor (Homo sapiens) (P22455 whole entry, looked up): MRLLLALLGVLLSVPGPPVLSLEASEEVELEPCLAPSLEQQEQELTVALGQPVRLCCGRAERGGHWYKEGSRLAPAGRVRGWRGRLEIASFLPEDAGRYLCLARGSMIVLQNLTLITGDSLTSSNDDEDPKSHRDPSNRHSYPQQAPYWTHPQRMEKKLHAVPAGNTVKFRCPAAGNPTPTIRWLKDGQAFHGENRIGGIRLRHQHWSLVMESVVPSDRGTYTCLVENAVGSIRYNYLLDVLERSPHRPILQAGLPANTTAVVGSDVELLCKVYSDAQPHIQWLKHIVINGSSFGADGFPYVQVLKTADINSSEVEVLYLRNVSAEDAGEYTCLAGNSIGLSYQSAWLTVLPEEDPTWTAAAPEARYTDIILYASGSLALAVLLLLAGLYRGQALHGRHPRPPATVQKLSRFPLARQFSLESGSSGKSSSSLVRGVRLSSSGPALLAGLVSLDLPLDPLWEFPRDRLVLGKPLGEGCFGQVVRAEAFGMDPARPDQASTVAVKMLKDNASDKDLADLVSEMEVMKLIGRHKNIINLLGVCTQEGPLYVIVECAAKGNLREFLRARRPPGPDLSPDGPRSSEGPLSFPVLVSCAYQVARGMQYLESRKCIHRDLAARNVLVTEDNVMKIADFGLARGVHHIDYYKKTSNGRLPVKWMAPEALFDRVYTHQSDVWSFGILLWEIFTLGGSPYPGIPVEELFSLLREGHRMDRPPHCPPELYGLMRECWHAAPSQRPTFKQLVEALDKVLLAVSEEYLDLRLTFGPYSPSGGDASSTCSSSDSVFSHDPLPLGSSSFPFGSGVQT
Sequence of Fibroblast growth factor receptor (Homo sapiens) (P22607 whole entry, looked up): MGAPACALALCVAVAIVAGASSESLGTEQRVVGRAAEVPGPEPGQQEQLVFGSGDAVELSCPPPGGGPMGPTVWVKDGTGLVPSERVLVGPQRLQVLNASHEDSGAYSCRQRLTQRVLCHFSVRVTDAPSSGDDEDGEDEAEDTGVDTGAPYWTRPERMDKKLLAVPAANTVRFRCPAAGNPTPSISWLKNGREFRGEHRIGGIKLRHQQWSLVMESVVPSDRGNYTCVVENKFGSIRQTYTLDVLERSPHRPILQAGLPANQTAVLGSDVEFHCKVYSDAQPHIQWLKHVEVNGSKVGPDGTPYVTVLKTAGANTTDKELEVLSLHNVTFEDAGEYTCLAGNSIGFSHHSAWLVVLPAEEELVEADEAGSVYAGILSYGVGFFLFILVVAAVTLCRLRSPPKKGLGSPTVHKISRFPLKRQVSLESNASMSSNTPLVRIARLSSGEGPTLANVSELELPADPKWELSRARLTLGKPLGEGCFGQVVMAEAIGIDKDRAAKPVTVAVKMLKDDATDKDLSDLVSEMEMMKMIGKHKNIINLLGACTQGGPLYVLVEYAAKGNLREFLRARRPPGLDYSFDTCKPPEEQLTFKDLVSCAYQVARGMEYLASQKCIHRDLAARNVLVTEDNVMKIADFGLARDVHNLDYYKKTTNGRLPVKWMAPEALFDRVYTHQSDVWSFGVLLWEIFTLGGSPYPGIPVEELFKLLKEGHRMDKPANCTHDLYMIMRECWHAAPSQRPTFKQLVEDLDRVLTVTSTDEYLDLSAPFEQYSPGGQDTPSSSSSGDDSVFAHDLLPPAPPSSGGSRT
Sequence of Voltage-gated inwardly rectifying potassium channel KCNH2 (Q12809 whole entry): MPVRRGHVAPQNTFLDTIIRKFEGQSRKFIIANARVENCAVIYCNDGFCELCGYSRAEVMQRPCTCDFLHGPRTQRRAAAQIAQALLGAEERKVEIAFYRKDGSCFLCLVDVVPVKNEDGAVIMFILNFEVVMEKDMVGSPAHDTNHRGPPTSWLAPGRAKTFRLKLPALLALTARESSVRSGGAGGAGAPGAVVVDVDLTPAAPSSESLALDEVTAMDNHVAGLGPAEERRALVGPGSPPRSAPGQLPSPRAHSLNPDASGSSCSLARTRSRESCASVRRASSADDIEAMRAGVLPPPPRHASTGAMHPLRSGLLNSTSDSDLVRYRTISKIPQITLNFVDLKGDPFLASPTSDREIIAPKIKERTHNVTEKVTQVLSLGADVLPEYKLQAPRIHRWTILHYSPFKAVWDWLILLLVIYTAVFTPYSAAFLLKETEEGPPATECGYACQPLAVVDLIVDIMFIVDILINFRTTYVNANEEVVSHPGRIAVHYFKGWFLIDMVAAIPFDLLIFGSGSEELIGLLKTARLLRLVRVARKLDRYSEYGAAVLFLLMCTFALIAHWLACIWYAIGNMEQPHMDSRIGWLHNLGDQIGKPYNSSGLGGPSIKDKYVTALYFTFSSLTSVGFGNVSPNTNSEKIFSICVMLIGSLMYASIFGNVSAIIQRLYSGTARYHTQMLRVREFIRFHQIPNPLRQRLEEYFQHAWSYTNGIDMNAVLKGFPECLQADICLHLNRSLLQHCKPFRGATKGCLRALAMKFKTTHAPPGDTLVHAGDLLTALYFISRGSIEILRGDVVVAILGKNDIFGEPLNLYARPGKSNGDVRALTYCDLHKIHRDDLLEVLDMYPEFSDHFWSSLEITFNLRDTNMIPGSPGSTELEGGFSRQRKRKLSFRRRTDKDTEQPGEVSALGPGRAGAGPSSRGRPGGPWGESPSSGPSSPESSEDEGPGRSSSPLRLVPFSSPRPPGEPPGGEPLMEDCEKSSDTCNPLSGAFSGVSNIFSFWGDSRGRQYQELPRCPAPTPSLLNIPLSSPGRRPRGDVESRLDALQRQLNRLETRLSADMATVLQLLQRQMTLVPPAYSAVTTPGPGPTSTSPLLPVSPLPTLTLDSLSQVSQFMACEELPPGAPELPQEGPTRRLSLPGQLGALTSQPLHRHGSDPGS
Sequence of Cytochrome P450 3A4 (P08684 whole entry): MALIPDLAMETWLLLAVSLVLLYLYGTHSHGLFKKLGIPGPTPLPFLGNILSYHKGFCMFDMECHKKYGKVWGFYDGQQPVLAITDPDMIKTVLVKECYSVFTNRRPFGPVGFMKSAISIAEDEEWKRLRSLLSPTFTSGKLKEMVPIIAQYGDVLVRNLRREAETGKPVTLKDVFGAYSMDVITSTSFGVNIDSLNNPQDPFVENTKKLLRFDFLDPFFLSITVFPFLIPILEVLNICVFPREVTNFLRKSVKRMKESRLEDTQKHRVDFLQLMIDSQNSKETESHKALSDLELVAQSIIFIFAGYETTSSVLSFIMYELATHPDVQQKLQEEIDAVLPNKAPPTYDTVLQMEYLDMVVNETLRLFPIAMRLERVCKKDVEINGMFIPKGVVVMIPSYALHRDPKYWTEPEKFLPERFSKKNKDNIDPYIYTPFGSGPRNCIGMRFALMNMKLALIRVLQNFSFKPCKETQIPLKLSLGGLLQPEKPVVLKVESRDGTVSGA

Cc1ccc(C(=O)Nc2ccc(CN3CCN(C)CC3)c(C(F)(F)F)c2)cc1C#Cc1cnc2[nH]ncc2c1 [OLVEREMBATINIB]
Vd [1]: 13.7 L/kg
inhibition (INH) [2]: Not Active
inhibition (INH) [3]: Not Active
pKd [4]: 9.55
pIC50 [5]: 9.89
pIC50 [6]: 9.17
pIC50 [7]: 8.40
pIC50 [8]: 9.57
microsomal CLint at 1 µM [9]: 36.4 µL/min/mg
pIC50 [10]: 8.09
Activity [11]: Active
pKd [12]: 9.47
pIC50 [13]: 8.64
Activity [14]: Active
pIC50 [15]: 6.46
pIC50 [16]: 8.59
Ratio [17]: 0.9
inhibition (INH) [18]: Not Active
TGI [19]: inactive
pIC50 [20]: 8.46
Activity [21]: Active
pIC50 [22]: 9.70
Activity [23]: Active
pKd [24]: 8.74
inhibition (INH) [25]: Not Active
Activity [26]: inactive
Activity [27]: inactive
Activity [28]: Dose-dependent effect
pIC50 [29]: 9.00
Activity [30]: inactive
pIC50 [31]: 7.96
Activity [32]: Active
